According to ChEMBL document CHEMBL1687867, “Thiazolidione derivatives as novel antibiofilm agents: design, synthesis, biological evaluation, and structure-activity relationships” (2011):
In brackets after ≈: the same amount, converted by molar mass.

Columns and labels:
[1] = system: Staphylococcus epidermidis; experiment: Antibacterial activity against Staphylococcus epidermidis ATCC 35984 assessed as inhibition of biofilm production after 6 hrs; format: functional, RP62A; conditions: in the assay text read “after 18 hrs” for “after 6 hrs”
Method in brief: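 Young S. epidermidis biofilm grown 6 h at 37 °C in TSB with glucose in microtiter wells, washed four times with PBS, then exposed to fresh TSB carrying serially diluted compounds for 18 h at 37 °C. After PBS washes, methanol fixation 15 min, air drying and crystal violet staining. Washed dried biofilm served as blank (subtracted), TSB-only biofilm as positive control; triplicate wells, three repeats.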

[2] = system: Staphylococcus epidermidis; experiment: Antibacterial activity against Staphylococcus epidermidis ATCC 35984 by broth microdilution method; format: functional; conditions: RP62A
Method in brief: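 MIC determined by CLSI broth microdilution […].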

[3] = system: Staphylococcus epidermidis; experiment: Antibacterial activity against Staphylococcus epidermidis ATCC 35984 assessed as inhibition of biofilm production after 18 hrs

| Compound | Biofilm inhibitory concentration [1] [µM] | MIC [2] [µM] | INH [3] [µM] |
| --- | --- | --- | --- |
| CCOC(=O)C1=C(c2ccccc2)N=c2s/c(=C\c3ccc(O)cc3)c(=O)n2C1c1ccc(OC)cc1 (stereo not given) | >200 | > 200 |  |
| CCOC(=O)C1=C(c2ccccc2)N=c2s/c(=C\c3ccc(-c4cccc(C(=O)OC)c4)o3)c(=O)n2C1c1ccccc1 (stereo not given) | >200 | > 200 |  |
| CCOC(=O)C1=C(c2ccccc2)N=c2s/c(=C\c3cccc(O)c3)c(=O)n2C1c1ccc(OC)cc1 (stereo not given) | >200 | > 200 |  |
| CCOC(=O)C1=C(c2ccccc2)N=c2s/c(=C\c3ccc(-c4cccc(C(=O)O)c4)o3)c(=O)n2C1c1ccc(OC)cc1 (stereo not given) | 25 | 6.25 (≈ 3.79 µg/mL) |  |
| CCOC(=O)C1=C(c2ccccc2)N=c2s/c(=C\c3ccc(-c4cccc(C(=O)O)c4)o3)c(=O)n2C1c1ccccc1 (stereo not given) | >200 | > 200 |  |
| CCOC(=O)C1=C(c2ccccc2)N=c2s/c(=C\c3ccc(N(C)C)cc3)c(=O)n2C1c1ccc(OC)cc1 (stereo not given) | >200 | > 200 |  |
| Cc1ccccc1/N=C1/S/C(=C\c2ccc(-c3cccc(C(=O)O)c3)o2)C(=O)N1c1ccccc1C | 25 | 12.5 (≈ 6.18 µg/mL) |  |
| CCOC(=O)C1=C(c2ccccc2)N=c2s/c(=C\c3ccc(OCC(=O)O)cc3)c(=O)n2C1c1ccc2c(c1)OCO2 (stereo not given) | 50 | 25 (≈ 14.6 µg/mL) |  |
| CCOC(=O)C1=C(c2ccccc2)N=c2s/c(=C\c3ccc(OCC(=O)O)cc3)c(=O)n2C1c1ccc(OC)cc1 (stereo not given) | 50 | 25 (≈ 14.3 µg/mL) |  |
| CCOC(=O)C1=C(c2ccccc2)N=c2s/c(=C\c3ccc(-c4cccc(C(=O)OC)c4)o3)c(=O)n2C1c1ccc(OC)cc1 (stereo not given) | >200 | > 200 |  |
| COc1ccc(C/N=C2/S/C(=C\c3ccc(OCC(=O)O)cc3)C(=O)N2Cc2ccc(OC)cc2)cc1 | 25 | 12.5 (≈ 6.48 µg/mL) |  |
| CCOC(=O)C1=C(c2ccccc2)N=c2s/c(=C\c3cccc([N+](=O)[O-])c3)c(=O)n2C1c1ccc(OC)cc1 (stereo not given) | >200 | > 200 |  |
| Cc1ccccc1/N=C1/S/C(=C\c2ccc(-c3ccc(C(=O)O)cc3)o2)C(=O)N1c1ccccc1C |  | 3.12 (≈ 1.55 µg/mL) | 6.25 |
| COc1ccc(C/N=C2/S/C(=C\c3ccc(-c4cccc(C(=O)O)c4)o3)C(=O)N2Cc2ccc(OC)cc2)cc1 |  | 50 (≈ 27.7 µg/mL) |  |
| CCOC(=O)C1=C(c2ccccc2)N=c2s/c(=C\c3ccc(-c4cccc(C(=O)O)c4)o3)c(=O)n2C1c1ccc2c(c1)OCO2 (stereo not given) | 25 | 6.25 (≈ 3.88 µg/mL) |  |
| Cc1ccc(/N=C2/S/C(=C\c3ccc(-c4cccc(C(=O)O)c4)o3)C(=O)N2c2ccc(C)cc2)cc1 | 12.5 | 6.25 (≈ 3.09 µg/mL) |  |
| CCOC(=O)C1=C(c2ccccc2)N=c2s/c(=C\c3ccc(O)c(OC)c3)c(=O)n2C1c1ccc(OC)cc1 (stereo not given) | >200 | > 200 |  |
| COc1ccc(/N=C2/S/C(=C\c3ccc(-c4cccc(C(=O)O)c4)o3)C(=O)N2c2ccc(OC)cc2)cc1 |  | 6.25 (≈ 3.29 µg/mL) | 6.25 |
